An excerpt weighted towards active compounds, which were near 5.9% of everything screened.
T cruzi growth-1: inhibitors of T. cruzi proliferation; T. cruzi beta-gal in NIH3T3, GalScreen luminescence, 90 h; inhibition, % at 8.34 µM; actives 5.9% (n = 77,000); AID 624255;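 active means mean inhibition above about 93%, with at least 55% of replicates each passing it, limit read from the data, passing the limit was not always enough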
GASC1 inh: inhibitors of human demethylase GASC-1 KDM4C; GST-KDM4C 2-372, H3K9me3 peptide, LANCE TR-FRET; inhibition, % at 12.5 µM; actives 0.15% (n = 96,000); AID 720574;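 active means mean replicate inhibition above about 25%, with at least 55% of replicates also reaching it, limit read from the data, passing the limit was not always enough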
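Test system: N-terminal GST-fused human GASC-1 (KDM4C) fragment, residues 2-372; quantity: GASC-1 enzyme at 10 nM final in reaction; dosing: single dose; schedule: 30 min demethylation and 1 h detection at room temperature; signal: LANCE TR-FRET, excitation 340 nm, emissions 618 and 671 nm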
IDH1 R132H inh: blocks human IDH1 R132H reductase activity | O75874 | diaphorase/resazurin fluorescence, 60 min | inhibition, % at 10 µM | actives 0.18% (n = 70,000); in the data active means inhibition above about 34%
Target sequence (O75874 whole entry R132H): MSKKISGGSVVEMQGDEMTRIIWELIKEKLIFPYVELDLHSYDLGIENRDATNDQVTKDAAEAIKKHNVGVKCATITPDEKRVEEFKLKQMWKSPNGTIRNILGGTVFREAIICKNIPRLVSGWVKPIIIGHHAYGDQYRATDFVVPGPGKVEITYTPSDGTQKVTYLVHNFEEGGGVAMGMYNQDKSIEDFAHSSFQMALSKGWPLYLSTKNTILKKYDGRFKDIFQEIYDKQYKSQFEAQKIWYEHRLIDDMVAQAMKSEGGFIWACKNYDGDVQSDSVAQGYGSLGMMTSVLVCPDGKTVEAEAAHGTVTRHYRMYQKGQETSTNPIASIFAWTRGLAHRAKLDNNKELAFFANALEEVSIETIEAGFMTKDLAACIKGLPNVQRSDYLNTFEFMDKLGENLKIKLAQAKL
Pf Dd2 growth: inhibitors of Plasmodium falciparum Dd2 growth. P. falciparum Dd2 growth, SYBR Green, 72 h; active compounds read low. activity change, % at 10 µM. actives 2.3% (n = 94,000). AID 1159554; in the data active means activity change below about -80%
T cruzi growth-2: Trypanosoma cruzi proliferation inhibition | inhibition, % at 8.35 µM | T. cruzi beta-gal in NIH3T3, GalScreen luminescence, 90 h | AID 651739 | shares compounds with T cruzi growth-1 | actives 72% (n = 5,600);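 active means mean replicate inhibition above about 95% and at least 55% of replicates individually reaching it, limit read from the data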
T cruzi growth-3: Trypanosoma cruzi proliferation inhibition; shares compounds with T cruzi growth-1; T. cruzi beta-gal in NIH3T3, GalScreen luminescence, 90 h; inhibition, % at 2.09 µM; actives 21% (n = 5,600);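 active means mean inhibition above about 95%, with at least 55% of replicates also reaching it, limit read from the data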
NIH3T3 tox: NIH/3T3 (mouse) viability loss. shares compounds with T cruzi growth-1. NIH/3T3 viability, CellTiter-Glo ATP luminescence, 90 h. cytotoxicity (signal decrease), % at 8.35 µM. actives 14% (n = 5,600). AID 651742;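 active means mean signal decrease across replicates above about 35% based on untreated-well scatter, with enough replicates individually passing, limit read from the data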
3T3 cytotox 2: kills mouse NIH/3T3 fibroblasts. inhibition, % at 24.9 µM. shares compounds with T cruzi growth-1. AID 651744. NIH/3T3 viability, CellTiter-Glo ATP luminescence, 90 h. actives 56% (n = 5,600);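 active means mean loss of cell viability signal at or above a set limit, and enough replicates individually reaching it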
Of the large screens only hits and unclear results are named; the others gave an inactive call (follow-up assays come after a bar, where shown).

Cc1ccc(S(=O)(=O)Nc2ccc3c(c2)C(=O)N([C@H](C)CO)C[C@@H](C)[C@H](CN(C)C(=O)Nc2ccc(F)cc2)OCCCC[C@H](C)O3)cc1	T cruzi growth-1 100 | T cruzi growth-2 106 | T cruzi growth-3 inactive | NIH3T3 tox inactive | 3T3 cytotox 2 inactive
C[C@@H]1CN([C@H](C)CO)C(=O)c2cc(NC(=O)c3ccccc3)ccc2O[C@@H](C)CCCCO[C@@H]1CN(C)Cc1ccccc1	T cruzi growth-1 inconclusive | T cruzi growth-2 108 | T cruzi growth-3 inactive | NIH3T3 tox inactive | 3T3 cytotox 2 35
CO[C@@H](CN(C)C(=O)Nc1ccc(Cl)cc1)[C@@H](C)CN(Cc1ccccc1Cl)[C@@H](C)CO	T cruzi growth-1 109 | T cruzi growth-2 102 | T cruzi growth-3 inactive | NIH3T3 tox 39 | 3T3 cytotox 2 54
C[C@@H]1CN([C@H](C)CO)S(=O)(=O)c2ccc(C3=CCCCC3)cc2O[C@@H]1CN(C)Cc1ccncc1	T cruzi growth-1 110 | T cruzi growth-2 100 | T cruzi growth-3 inactive | NIH3T3 tox inactive | 3T3 cytotox 2 67
C[C@@H]1CCCCO[C@H](CN(C)Cc2ccccc2)[C@@H](C)CN([C@@H](C)CO)C(=O)c2cc(NC(=O)c3ccccc3)ccc2O1	none
C[C@@H]1CCCCO[C@@H](CN(C)Cc2ccc(C(=O)O)cc2)[C@@H](C)CN([C@H](C)CO)C(=O)c2cc(NC(=O)C3CCCCC3)ccc2O1	none
C[C@H](CO)N1C[C@H](C)[C@H](CN(C)Cc2cncnc2)Oc2cc(C3=CCCCC3)ccc2S1(=O)=O	none
COc1ccccc1NC(=O)CSc1nc(O)cc(=O)n1-c1ccccc1	none (no result: T cruzi growth-1, GASC1 inh, Pf Dd2 growth)
COc1ccc(Cl)cc1NC(=O)CN(c1c(C)cccc1C)S(C)(=O)=O	none (no result: T cruzi growth-1, GASC1 inh, Pf Dd2 growth)
C[C@@H]1CN([C@H](C)CO)S(=O)(=O)c2ccc(C3=CCCCC3)cc2O[C@H]1CN(C)Cc1ccncc1	T cruzi growth-1 118 (no result: IDH1 R132H inh) | T cruzi growth-2 inactive | T cruzi growth-3 99 | NIH3T3 tox 67 | 3T3 cytotox 2 104
C[C@@H]1CN([C@H](C)CO)C(=O)c2cccc(NC(=O)Nc3cccc4ccccc34)c2O[C@H]1CN(C)C(=O)Nc1ccc(F)cc1	T cruzi growth-1 99 | T cruzi growth-2 103 | T cruzi growth-3 inactive | NIH3T3 tox inactive | 3T3 cytotox 2 inactive
CCCNC(=O)N1[C@@H](CO)[C@@H](c2ccccc2)[C@@H]1CNC(=O)c1cccc(F)c1	T cruzi growth-1 122 (no result: IDH1 R132H inh) | T cruzi growth-2 inactive | T cruzi growth-3 inactive | NIH3T3 tox inactive | 3T3 cytotox 2 40
C[C@@H]1CN([C@H](C)CO)C(=O)c2cc(NC(=O)CCCCCC(=O)Nc3ccccc3N)ccc2O[C@@H](C)CCCCO[C@@H]1CN(C)S(=O)(=O)c1ccc(Cl)cc1	none
C[C@@H]1CCCCO[C@@H](CN(C)Cc2ccc(C(F)(F)F)cc2)[C@@H](C)CN([C@@H](C)CO)C(=O)c2cc(NC(=O)Nc3cccc4ccccc34)ccc2O1	T cruzi growth-1 inconclusive | T cruzi growth-2 108 | T cruzi growth-3 100 | NIH3T3 tox inactive | 3T3 cytotox 2 inactive
NS(=O)(=O)c1ccc(NC(=O)CN2CCN(C(=O)c3ccccc3)CC2)cc1	none (no result: T cruzi growth-1, GASC1 inh, Pf Dd2 growth)
O=C(Nc1cccc(F)c1)N1CCCCN2[C@H](CO)[C@@H](c3ccc(-c4ccccc4F)cc3)[C@H]2C1	T cruzi growth-1 107.9 (no result: IDH1 R132H inh) | T cruzi growth-2 inactive | T cruzi growth-3 106.5 | NIH3T3 tox 74.6 | 3T3 cytotox 2 105.0
C[C@H]1CN([C@@H](C)CO)C(=O)c2cc(/C=C/c3ccccc3)cnc2O[C@@H]1CN(C)Cc1ccncc1	none
CN1CCN(c2ccc(CNS(=O)(=O)c3cccc4nonc34)cc2)CC1	none (no result: T cruzi growth-1, GASC1 inh, Pf Dd2 growth)

Screens (PubChem BioAssay)
